ChEMBL document CHEMBL1154716, “Synthesis of some new S-triazine based chalcones and their derivatives as potent antimicrobial agents” (2010)
Values after ≈ are worked out from the molar mass of the structure shown. Active and inactive are the calls of the source. The calls are words filed in the database; no cut-off is given here.

Tests used:
Enterobacter cloacae [1] = assay: Antimicrobial activity against Enterobacter cloacae after 24 hrs by microdilution technique; assay type: functional
How it was run: (§1)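 Broth microdilution in LB medium. Inoculum is 1.0 × 10^4 cfu per well, from a saline-adjusted suspension of 1.0 × 10^5 cfu/ml. Compounds are dissolved in DMSO. Incubated 24 h at 28 C. MIC is the lowest concentration with no visible growth under a binocular microscope. MBC is read by subculture into fresh broth for 72 h, with no growth taken as 99.5% kill. OD is read at 655 nm.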

Pseudomonas aeruginosa [2] = assay: Antimicrobial activity against Pseudomonas aeruginosa after 24 hrs by microdilution technique; assay type: functional; how it was run: as §1
Bacillus cereus [3] = assay: Antimicrobial activity against Bacillus cereus after 24 hrs by microdilution technique; assay type: functional; how it was run: as §1
Escherichia coli [4] = assay: Antimicrobial activity against Escherichia coli after 24 hrs by microdilution technique; assay type: functional; how it was run: as §1
Micrococcus flavus [5] = assay: Antimicrobial activity against Micrococcus flavus at 10 ug/disk after 24 hrs by disk diffusion assay; assay type: functional
How it was run: (§2)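 Disc diffusion on 4 mm filter discs. Bacteria are grown overnight in LB at 28 C, then adjusted in saline to 1.0 × 10^5 cfu/ml. The suspension is mixed into top agar over peptone agar plates. Plates are incubated 24 h at 28 C, and growth-inhibition zone diameter is measured. Streptomycin and ampicillin controls are applied from a 1 mg/ml stock. Tests are done in duplicate.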

Listeria monocytogenes [6] = assay: Antimicrobial activity against Listeria monocytogenes at 10 ug/disk after 24 hrs by disk diffusion assay; assay type: functional; how it was run: as §2
Escherichia coli [7] = assay: Antimicrobial activity against Escherichia coli at 10 ug/disk after 24 hrs by disk diffusion assay; assay type: functional; how it was run: as §2
Micrococcus flavus [8] = assay: Antimicrobial activity against Micrococcus flavus after 24 hrs by microdilution technique; assay type: functional; how it was run: as §1
Staphylococcus aureus [9] = assay: Antimicrobial activity against Staphylococcus aureus at 10 ug/disk after 24 hrs by disk diffusion assay; assay type: functional; how it was run: as §2
Enterobacter cloacae [10] = assay: Antimicrobial activity against Enterobacter cloacae at 1 umol/disk after 24 hrs by disk diffusion assay; assay type: functional; how it was run: as §2
Salmonella typhimurium [11] = assay: Antimicrobial activity against Salmonella Typhimurium after 24 hrs by microdilution technique; assay type: functional, Salmonella enterica subsp. enterica serovar Typhimurium; conditions: Salmonella enterica; how it was run: as §1
Staphylococcus aureus [12] = assay: Antimicrobial activity against Staphylococcus aureus after 24 hrs by microdilution technique; assay type: functional; how it was run: as §1
Pseudomonas aeruginosa [13] = assay: Antimicrobial activity against Pseudomonas aeruginosa at 1 umol/disk after 24 hrs by disk diffusion assay; assay type: functional; how it was run: as §2
Bacillus cereus [14] = assay: Antimicrobial activity against Bacillus cereus at 10 ug/disk after 24 hrs by disk diffusion assay; assay type: functional; how it was run: as §2
Staphylococcus aureus [15] = assay: Antimicrobial activity against Staphylococcus aureus at 1 umol/spot after 18 hrs by TLC-bioautographic method; assay type: functional
How it was run: (§3)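 TLC bioautography. Samples are spotted on silica gel TLC plates, then sprayed with bacteria (1.0 × 10^5 cfu/ml) in tryptic soy broth. Plates are incubated 18 h at 37 C and sprayed with 3% aqueous p-iodonitrotetrazolium violet. After a further 3 h, growth is stopped with 70% EtOH. White zones on a pink background are scored as inhibition-zone diameter with standard errors.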

Micrococcus flavus [16] = assay: Antimicrobial activity against Micrococcus flavus at 1 umol/disk after 24 hrs by disk diffusion assay; assay type: functional; how it was run: as §2
Staphylococcus aureus [17] = assay: Antimicrobial activity against Staphylococcus aureus at 1 umol/disk after 24 hrs by disk diffusion assay; assay type: functional; how it was run: as §2
Salmonella typhimurium [18] = assay: Antimicrobial activity against Salmonella Typhimurium at 10 ug/disk after 24 hrs by disk diffusion assay; assay type: functional, organism-based; conditions: Salmonella enterica subsp. enterica serovar Typhimurium; how it was run: as §2
Pseudomonas aeruginosa [19] = assay: Antimicrobial activity against Pseudomonas aeruginosa at 1 umol/spot after 18 hrs by TLC-bioautographic method; assay type: functional; how it was run: as §3
Listeria monocytogenes [20] = assay: Antimicrobial activity against Listeria monocytogenes at 1 umol/spot after 18 hrs by TLC-bioautographic method; assay type: functional; how it was run: as §3
Escherichia coli [21] = assay: Antimicrobial activity against Escherichia coli at 1 umol/disk after 24 hrs by disk diffusion assay; assay type: functional; how it was run: as §2
Pseudomonas aeruginosa [22] = assay: Antimicrobial activity against Pseudomonas aeruginosa at 10 ug/disk after 24 hrs by disk diffusion assay; assay type: functional; how it was run: as §2
Salmonella typhimurium [23] = assay: Antimicrobial activity against Salmonella Typhimurium at 1 umol/spot after 18 hrs by TLC-bioautographic method; assay type: functional, Salmonella enterica subsp. enterica serovar Typhimurium; how it was run: as §3
Bacillus cereus [24] = assay: Antimicrobial activity against Bacillus cereus at 1 umol/spot after 18 hrs by TLC-bioautographic method; assay type: functional; how it was run: as §3
Enterobacter cloacae [25] = assay: Antimicrobial activity against Enterobacter cloacae at 1 umol/spot after 18 hrs by TLC-bioautographic method; assay type: functional; how it was run: as §3
Bacillus cereus [26] = assay: Antimicrobial activity against Bacillus cereus at 1 umol/disk after 24 hrs by disk diffusion assay; assay type: functional; how it was run: as §2
Listeria monocytogenes [27] = assay: Antimicrobial activity against Listeria monocytogenes after 24 hrs by microdilution technique; assay type: functional; how it was run: as §1
Micrococcus flavus [28] = assay: Antimicrobial activity against Micrococcus flavus at 1 umol/spot after 18 hrs by TLC-bioautographic method; assay type: functional; how it was run: as §3
Enterobacter cloacae [29] = assay: Antimicrobial activity against Enterobacter cloacae at 10 ug/disk after 24 hrs by disk diffusion assay; assay type: functional; how it was run: as §2
Listeria monocytogenes [30] = assay: Antimicrobial activity against Listeria monocytogenes at 1 umol/disk after 24 hrs by disk diffusion assay; assay type: functional; how it was run: as §2
Salmonella typhimurium [31] = assay: Antimicrobial activity against Salmonella Typhimurium at 1 umol/disk after 24 hrs by disk diffusion assay; assay type: functional, organism-based; conditions: Salmonella enterica subsp. enterica serovar Typhimurium; how it was run: as §2
Escherichia coli [32] = assay: Antimicrobial activity against Escherichia coli at 1 umol/spot after 18 hrs by TLC-bioautographic method; assay type: functional; how it was run: as §3

MIC (Enterobacter cloacae [1]) [µM] | MIC (Pseudomonas aeruginosa [2]) [µM] | MIC (Bacillus cereus [3]) [µM] | MIC (Escherichia coli [4]) [µM] | MIC (Micrococcus flavus [8]) [µM] | MIC (Salmonella typhimurium [11]) [µM] | MIC (Staphylococcus aureus [12]) [µM] | Compound | MBC (Enterobacter cloacae [1]) [µM] | MBC (Pseudomonas aeruginosa [2]) [µM] | MBC (Bacillus cereus [3]) [µM] | MBC (Escherichia coli [4]) [µM] | inhibition zone (IZ) (Listeria monocytogenes [6]) | inhibition zone (IZ) (Escherichia coli [7]) | MBC (Micrococcus flavus [8]) [µM] | inhibition zone (IZ) (Staphylococcus aureus [9]) | inhibition zone (IZ) (Enterobacter cloacae [10]) | MBC (Salmonella typhimurium [11]) [µM] | MBC (Staphylococcus aureus [12]) [µM] | inhibition zone (IZ) (Pseudomonas aeruginosa [13]) | inhibition zone (IZ) (Bacillus cereus [14]) | further results
193 (≈ 100 µg/mL) | 386 (≈ 200 µg/mL) | 193 (≈ 100 µg/mL) | 772 (≈ 401 µg/mL) | 193 (≈ 100 µg/mL) | 386 (≈ 200 µg/mL) | 386 (≈ 200 µg/mL) | O=C(/C=C/c1ccc(Cl)cc1)c1ccc(Nc2nc(Nc3ccccc3)nc(Nc3ccccc3)n2)cc1 | 386 (≈ 200 µg/mL) | 772 (≈ 401 µg/mL) | 386 (≈ 200 µg/mL) | 772 (≈ 401 µg/mL) | inactive | inactive | 386 (≈ 200 µg/mL) | inactive | inactive | 772 (≈ 401 µg/mL) | 772 (≈ 401 µg/mL) | inactive | inactive | inhibition zone (IZ) (Micrococcus flavus [5]): inactive; inhibition zone (IZ) (Staphylococcus aureus [15]): inactive; inhibition zone (IZ) (Micrococcus flavus [16]): inactive; inhibition zone (IZ) (Staphylococcus aureus [17]): inactive; inhibition zone (IZ) (Salmonella typhimurium [18]): inactive; inhibition zone (IZ) (Pseudomonas aeruginosa [19]): inactive; inhibition zone (IZ) (Listeria monocytogenes [20]): 0.07 millimeter; inhibition zone (IZ) (Escherichia coli [21]): inactive; inhibition zone (IZ) (Pseudomonas aeruginosa [22]): inactive; inhibition zone (IZ) (Salmonella typhimurium [23]): 0.09 millimeter; inhibition zone (IZ) (Bacillus cereus [24]): inactive; inhibition zone (IZ) (Enterobacter cloacae [25]): 0.08 millimeter; inhibition zone (IZ) (Bacillus cereus [26]): inactive; MBC (Listeria monocytogenes [27]): 772 µM (≈ 401 µg/mL); MIC (Listeria monocytogenes [27]): 386 µM (≈ 200 µg/mL); inhibition zone (IZ) (Micrococcus flavus [28]): 0.07 millimeter; inhibition zone (IZ) (Enterobacter cloacae [29]): inactive; inhibition zone (IZ) (Listeria monocytogenes [30]): inactive; inhibition zone (IZ) (Salmonella typhimurium [31]): inactive; inhibition zone (IZ) (Escherichia coli [32]): inactive
684 (≈ 401 µg/mL) | 684 (≈ 401 µg/mL) | 85 (≈ 49.8 µg/mL) | 171 (≈ 100 µg/mL) | 171 (≈ 100 µg/mL) | 684 (≈ 401 µg/mL) | 171 (≈ 100 µg/mL) | CC(=O)N1N=C(c2ccc(Nc3nc(Nc4ccccc4)nc(Nc4ccccc4)n3)cc2)CC1c1ccc([N+](=O)[O-])cc1 (stereo not given) | 684 (≈ 401 µg/mL) | 684 (≈ 401 µg/mL) | 171 (≈ 100 µg/mL) | 342 (≈ 200 µg/mL) | inactive | inactive | 342 (≈ 200 µg/mL) | inactive | inactive | 684 (≈ 401 µg/mL) | 342 (≈ 200 µg/mL) | inactive | inactive | zone of inhibition at 10 µg/disc (Micrococcus flavus [5]; read-out: IZ): 10 mm; inhibition zone (IZ) (Staphylococcus aureus [15]): inactive; inhibition zone (IZ) (Micrococcus flavus [16]): 0.04 millimeter; inhibition zone (IZ) (Staphylococcus aureus [17]): inactive; inhibition zone (IZ) (Salmonella typhimurium [18]): inactive; inhibition zone (IZ) (Pseudomonas aeruginosa [19]): inactive; inhibition zone (IZ) (Listeria monocytogenes [20]): 0.09 millimeter; inhibition zone (IZ) (Escherichia coli [21]): inactive; inhibition zone (IZ) (Pseudomonas aeruginosa [22]): inactive; inhibition zone (IZ) (Salmonella typhimurium [23]): 0.1 millimeter; inhibition zone (IZ) (Bacillus cereus [24]): 0.1 millimeter; inhibition zone (IZ) (Enterobacter cloacae [25]): 0.09 millimeter; inhibition zone (IZ) (Bacillus cereus [26]): inactive; MBC (Listeria monocytogenes [27]): 684 µM (≈ 401 µg/mL); MIC (Listeria monocytogenes [27]): 684 µM (≈ 401 µg/mL); inhibition zone (IZ) (Micrococcus flavus [28]): 0.07 millimeter; inhibition zone (IZ) (Enterobacter cloacae [29]): inactive; inhibition zone (IZ) (Listeria monocytogenes [30]): inactive; inhibition zone (IZ) (Salmonella typhimurium [31]): inactive; inhibition zone (IZ) (Escherichia coli [32]): inactive
